The results in this text go back to ChEMBL document CHEMBL1212935 (J Med Chem, 2010).

Active and inactive are the calls of the source. The calls are words filed in the database; no cut-off is given here.

One data set addresses Cannabinoid receptor 1 (Homo sapiens, UniProt P21554). As to the kind of experiment: biochemical. It counts as cell-based, HEK293.
Data set [1] addresses T1, Cannabinoid receptor 2 (Homo sapiens, UniProt P34972). As to the kind of experiment: Displacement of [3H]CP-55940 from human CB2 receptor expressed in HEK cells. The data set is classed as cell-based, HEK293. (In a radioligand displacement assay an active substance lowers the binding of a labelled ligand.)
The next data set is filed under the species Homo sapiens. The experiment in a line: Selectivity ratio of Ki for human CB1 receptor to Ki for human CB2 receptor.
The subject of data set [2] is Mus musculus. As to the kind of experiment: Antinociceptive activity in mouse hind paw assessed as inhibition of formalin-induced nociceptive behavior at 1 mg/kg, ip administered 15 mins prior to formalin challenge. It counts as functional, organism-based. Set-up: dose 1 mg/kg. Summed up:
(§1)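 Mice received ip compound in 20% DMSO in 0.9% NaCl, groups of 8-10, one treatment per animal. Formalin (1.25% in saline, 30 μL) was injected into the dorsal hind paw 15 min later. A blinded observer timed lifting, favoring, licking, shaking and flinching over 0-10 min (early phase) and 20-60 min (late phase). Mean ± SEM; ANOVA with Dunnett's test.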

The test system of data set [3] is Mus musculus. As to the kind of experiment: Antinociceptive activity in mouse hind paw assessed as inhibition of formalin-induced nociceptive behavior at 1 to 3 mg/kg, ip administered 15 mins prior to formalin challenge. The data set is classed as functional, organism-based. Summed up:
as §1

Data set [4] concerns Mus musculus. The experiment in a line: Antinociceptive activity in mouse hind paw assessed as inhibition of formalin-induced nociceptive behavior at 1 to 3 mg/kg, ip administered 15 mins prior to formalin challenge in presence of CB2 selective agonist JWH133. It counts as functional, organism-based. In short, it runs like this: as §1
Data set [5] deals with T1, Cannabinoid receptor 2. As to the kind of experiment: Antagonist activity at human CB2 receptor expressed in CHO cells assessed as inhibition of forskolin-stimulated cAMP level by [35S]GTPgammaS binding assay. It counts as functional, cell-based. In short, it runs like this:
(§2)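 CHO cells stably carrying human CB2 (DMEM/F12 with 10% FBS and G418 400 μg/mL, 37 °C, 5% CO2); membranes scraped and pelleted. [35S]GTPγS 0.1 nM with GDP 30 μM, 50 μg membrane protein, in Tris/NaCl/BSA buffer with 5 mM MgCl2, 1 mM DTT and 1 mM EDTA; 60 min at 30 °C. Nonspecific binding with 30 μM GTPγS. Filtration, then scintillation counting.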
For orientation: cAMP levels reflect the balance of adenylyl cyclase and phosphodiesterase activity.

Data set [6] deals with T1, Cannabinoid receptor 2. The experiment in a line: Antagonist activity at human CB2 receptor expressed in CHO cells assessed as inhibition of forskolin-stimulated cAMP level at < 100 uM by [35S]GTPgammaS binding assay. It counts as functional, cell-based.
The target in data set [7] is T1, Cannabinoid receptor 2. As to the kind of experiment: Antagonist activity at human CB2 receptor expressed in CHO cells assessed as inhibition of forskolin-stimulated cAMP level up to 20 uM by [35S]GTPgammaS binding assay. The data set is classed as functional, cell-based. In short, it runs like this: as §2
For a further data set, the target named is CYP3A4 (Homo sapiens, UniProt P08684). The experiment in a line: Inhibition of CYP3A4 after 1 hr assessed as residual activity. It counts as ADME. To be noted: read-out: Activity.
CYP3A4, sequence (P08684 whole entry): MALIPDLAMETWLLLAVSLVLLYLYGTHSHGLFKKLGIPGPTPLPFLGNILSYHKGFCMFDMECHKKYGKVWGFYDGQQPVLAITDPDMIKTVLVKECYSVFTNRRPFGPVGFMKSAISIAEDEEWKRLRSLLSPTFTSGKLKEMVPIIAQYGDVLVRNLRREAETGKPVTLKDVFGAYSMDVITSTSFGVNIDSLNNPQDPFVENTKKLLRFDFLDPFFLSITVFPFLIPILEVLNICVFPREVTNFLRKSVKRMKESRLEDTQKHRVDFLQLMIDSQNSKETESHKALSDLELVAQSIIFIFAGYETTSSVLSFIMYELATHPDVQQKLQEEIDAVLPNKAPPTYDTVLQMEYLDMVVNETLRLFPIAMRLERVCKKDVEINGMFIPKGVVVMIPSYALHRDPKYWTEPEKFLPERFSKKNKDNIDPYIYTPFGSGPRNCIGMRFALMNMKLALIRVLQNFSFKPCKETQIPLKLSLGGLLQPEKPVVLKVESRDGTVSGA
Data set [8] deals with Mus musculus. The experiment in a line: Antinociceptive activity in mouse hind paw assessed as inhibition of formalin-induced nociceptive behavior at 3 mg/kg, ip administered 15 mins prior to formalin challenge. The data set is classed as functional, organism-based. Also noted: dose 3 mg/kg. Summed up: as §1

T1 sequence (P34972 whole entry): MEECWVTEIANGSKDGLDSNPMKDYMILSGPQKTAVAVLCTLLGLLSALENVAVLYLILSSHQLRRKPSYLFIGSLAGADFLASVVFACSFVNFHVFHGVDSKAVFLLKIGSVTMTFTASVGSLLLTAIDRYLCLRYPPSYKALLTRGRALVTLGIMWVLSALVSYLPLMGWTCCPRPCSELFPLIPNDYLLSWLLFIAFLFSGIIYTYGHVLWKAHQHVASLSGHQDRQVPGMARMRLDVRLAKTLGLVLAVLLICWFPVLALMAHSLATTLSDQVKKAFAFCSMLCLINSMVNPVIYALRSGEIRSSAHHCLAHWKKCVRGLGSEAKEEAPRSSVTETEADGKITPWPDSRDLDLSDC
Cannabinoid receptor 1, sequence (P21554 whole entry): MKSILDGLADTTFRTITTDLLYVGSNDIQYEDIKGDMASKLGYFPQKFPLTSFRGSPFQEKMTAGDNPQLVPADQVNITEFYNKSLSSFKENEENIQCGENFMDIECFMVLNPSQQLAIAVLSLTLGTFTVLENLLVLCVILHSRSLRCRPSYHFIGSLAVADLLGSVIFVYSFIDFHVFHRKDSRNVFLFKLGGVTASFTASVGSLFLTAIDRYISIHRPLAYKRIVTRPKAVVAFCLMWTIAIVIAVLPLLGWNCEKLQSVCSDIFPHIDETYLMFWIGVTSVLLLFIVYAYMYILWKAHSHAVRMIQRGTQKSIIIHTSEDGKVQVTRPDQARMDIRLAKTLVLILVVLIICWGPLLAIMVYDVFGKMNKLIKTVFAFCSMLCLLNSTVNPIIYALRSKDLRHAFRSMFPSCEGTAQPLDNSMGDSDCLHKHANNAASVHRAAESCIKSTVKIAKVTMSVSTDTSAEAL

Turning to `CCCCCn1cc(C(=O)NC23CC4CC(CC(C4)C2)C3)c(=O)c2cc(C3=CCCCC3)ccc21`, the Ki (in general, the equilibrium dissociation constant of an inhibitor or competing ligand from its target) on Cannabinoid receptor 1 was above 10000 nM; on Cannabinoid receptor 2 [1], 8.3 nM. For the same compound, the Selectivity Index in the data set listed under Homo sapiens is above 1200.
In the same order, the values of `CCCCCn1cc(C(=O)NC23CC4CC(CC(C4)C2)C3)c(=O)c2cc(-c3c(C)noc3C)ccc21` are above 10000 nM, 126 nM and above 80.
In the same order, the values of `CCCCCn1cc(C(=O)NC23CC4CC(CC(C4)C2)C3)c(=O)c2cc(/C=C/C(C)(C)C)ccc21` are above 10000 nM, 71.6 nM and above 140.
As to `COc1ccc(C(=O)c2c(C)n(CCN3CCOCC3)c3cc(I)ccc23)cc1`, the Activity result in the data set with Mus musculus [2] was “inactive”.
For `C#Cc1ccc2c(c1)c(=O)c(C(=O)NC13CC4CC(CC(C4)C1)C3)cn2CCCCC`, the Ki is above 10000 nM at Cannabinoid receptor 1 and 8.8 nM on Cannabinoid receptor 2 [1]. Further, the Selectivity Index in the data set filed under Homo sapiens was above 1140.
For `CCCCCn1cc(C(=O)NN2CCCCC2)c(=O)c2cc(Br)ccc21`, in that order: 1900 nM, 400 nM and 5.
On to `CCCCCn1cc(C(=O)NC23CC4CC(CC(C4)C2)C3)c(=O)c2cc(C#Cc3ccccc3)ccc21`, for which the results for the Ki at Cannabinoid receptor 1 and on Cannabinoid receptor 2 [1] were above 10000 nM and 343 nM, respectively. In addition, the Selectivity Index in the data set filed under Homo sapiens is above 29.
As to `CCCCCn1cc(C(=O)NC23CC4CC(CC(C4)C2)C3)c(=O)c2cc(-c3ccc(OC)nc3)ccc21`, the Ki on Cannabinoid receptor 1 is above 10000 nM; at Cannabinoid receptor 2 [1] it was 59.3 nM. In addition, the Selectivity Index in the data set filed under Homo sapiens is above 169.
For `CCCCCn1cc(C(=O)NC23CC4CC(CC(C4)C2)C3)c(=O)c2cc(-c3cccs3)ccc21`, in that order: above 10000 nM, 2.3 nM and above 4350.
Take `CCCCCn1cc(C(=O)N[C@H]2C(C)(C)[C@H]3CC[C@]2(C)C3)c(=O)c2cc(Br)ccc21`: the inhibition constant (Ki) on Cannabinoid receptor 1 came to 2.8 nM; at Cannabinoid receptor 2 [1], 5 nM. Moreover, the Selectivity Index in the data set filed under Homo sapiens came to 0.6.
In the same order, the values of `CCCCCn1cc(C(=O)NC2CCCCC2)c(=O)c2cc(Br)ccc21` are 1700 nM, 900 nM and 2.
For `CCCCCn1cc(C(=O)NC23CC4CC(CC(C4)C2)C3)c(=O)c2cc(-c3cc(C)c(OC)c(C)c3)ccc21`, the inhibition constant (Ki) was 510 nM on Cannabinoid receptor 1 and 21.5 nM at Cannabinoid receptor 2 [1]. Also, the Selectivity Index in the data set listed under Homo sapiens stood at 24.
In the same order, the values of `C=CCn1cc(C(=O)NC23CC4CC(CC(C4)C2)C3)c(=O)c2cc(-c3ccco3)ccc21` are above 10000 nM, 59 nM and above 169.
For `CCCCCn1cc(C(=O)NC23CC4CC(CC(C4)C2)C3)c(=O)c2cc(-c3ccc(Cl)cc3)ccc21`, in that order: above 10000 nM, 11 nM and above 909.
For `CCCCCn1cc(C(=O)NC23CC4CC(CC(C4)C2)C3)c(=O)c2cc(-c3ccc4cc(OC)ccc4c3)ccc21`, in that order: 360 nM, 52.6 nM and 7.
Turning to `CCCCCn1cc(C(=O)NC23CC4CC(CC(C4)C2)C3)c(=O)c2cc(-c3ccc(C#N)cc3)ccc21`, the Ki is above 10000 nM on Cannabinoid receptor 1 and 41.9 nM on Cannabinoid receptor 2 [1]. The Selectivity Index in the data set listed under Homo sapiens was above 239. Also, in the data set on Mus musculus [3], the Activity result was “Active”.
On to `CCCCCn1cc(C(=O)NC23CC4CC(CC(C4)C2)C3)c(=O)c2cc(I)ccc21`, for which the Ki turned out to be 2080 nM at Cannabinoid receptor 1 and 20.6 nM on Cannabinoid receptor 2 [1]. Further, in the data set listed under Homo sapiens, the Selectivity Index turned out to be 101.
Take `CCCCCn1cc(C(=O)NC23CC4CC(CC(C4)C2)C3)c(=O)c2cc([S+]([O-])c3ccccc3)ccc21` (centres undefined): the inhibitory constant (Ki) on Cannabinoid receptor 1 stood at 460 nM; at Cannabinoid receptor 2 [1], 73.2 nM. Besides, the Selectivity Index in the data set listed under Homo sapiens is 6.
Regarding `CCCCCn1cc(C(=O)NC23CC4CC(CC(C4)C2)C3)c(=O)c2cc(CC)ccc21`, the inhibitory constant (Ki) amounted to 900 nM on Cannabinoid receptor 1 and 16.9 nM at Cannabinoid receptor 2 [1]. Further, in the data set filed under Homo sapiens, the Selectivity Index is 53.
Consider `CCCCCn1cc(C(=O)NC23CC4CC(CC(C4)C2)C3)c(=O)c2cc(-c3cnn(CC(C)C)c3)ccc21`, for which the Ki is 246 nM at Cannabinoid receptor 1 and 51 nM at Cannabinoid receptor 2 [1]. In addition, the Selectivity Index in the data set filed under Homo sapiens turned out to be 5.
For `CCCCCn1cc(C(=O)NC23CC4CC(CC(C4)C2)C3)c(=O)c2cc(-n3cccc3)ccc21`, in that order: 29.7 nM, 0.7 nM and 42.
For `CCCCCn1cc(C(=O)NC23CC4CC(CC(C4)C2)C3)c(=O)c2cc(Cc3ccc(Cl)cc3Cl)ccc21`, in that order: above 10000 nM, 3880 nM and above 3.
In the same order, the values of `C=CCCn1cc(C(=O)NC23CC4CC(CC(C4)C2)C3)c(=O)c2cc(-c3ccco3)ccc21` are above 10000 nM, 4.4 nM and above 2270.
On to `CCCCCn1cc(C(=O)NC23CC4CC(CC(C4)C2)C3)c(=O)c2cc(/C=C/c3ccccc3)ccc21`, for which the inhibition constant (Ki) at Cannabinoid receptor 1 is above 10000 nM; at Cannabinoid receptor 2 [1], 65.4 nM. Also, in the data set filed under Homo sapiens, the Selectivity Index was above 153.
As for `CCCCCn1cc(C(=O)NC23CC4CC(CC(C4)C2)C3)c(=O)c2cc(C3CCCCC3)ccc21`, the Ki at Cannabinoid receptor 1 was above 10000 nM; on Cannabinoid receptor 2 [1] it was 7.3 nM. For the same compound, the Selectivity Index in the data set filed under Homo sapiens is above 1370. Also, the Activity entry in the data set on Mus musculus [3] was “inactive”. Besides, the Activity result with Mus musculus [4] is “Active”.
Consider `C#CCn1cc(C(=O)NC23CC4CC(CC(C4)C2)C3)c(=O)c2cc(Br)ccc21`, for which the Ki on Cannabinoid receptor 1 turned out to be 3210 nM; at Cannabinoid receptor 2 [1], 49.8 nM. The Selectivity Index in the data set listed under Homo sapiens came out at 64.
For `CCCCCn1cc(C(=O)NC23CC4CC(CC(C4)C2)C3)c(=O)c2cc(-c3ccco3)ccc21`, the inhibition constant (Ki) at Cannabinoid receptor 1 was above 10000 nM; at Cannabinoid receptor 2 [1] it was 0.7 nM. Further, the Selectivity Index in the data set filed under Homo sapiens was above 14300. In addition, the Activity entry on Cannabinoid receptor 2 [5] and in the data set on Mus musculus [3] was “Active” in each case. The Emax (commonly the maximal effect, on the per cent scale that the assay sets) at Cannabinoid receptor 2 [6] was 13.9%. At Cannabinoid receptor 2 [7], the Activity result was “inactive”. Besides, on CYP3A4, the activity at 1 h amounted to 4%.
For `CCCCCn1cc(C(=O)NC23CC4CC(CC(C4)C2)C3)c(=O)c2cc(-c3ccc(-c4ccccc4)cc3)ccc21`, the figures for the Ki on Cannabinoid receptor 1 and at Cannabinoid receptor 2 [1] were above 10000 nM and 181 nM, respectively. Besides, the Selectivity Index in the data set listed under Homo sapiens was above 55.
For `CCCCCn1cc(C(=O)N[C@H]2C(C)(C)[C@H]3CC[C@]2(C)C3)c(=O)c2cc(-c3ccco3)ccc21`, in that order: 480 nM, 2.4 nM and 200.
For the compound `CCCCCn1cc(C(=O)NC23CC4CC(CC(C4)C2)C3)c(=O)c2cc(CCc3ccccc3)ccc21`, the results for the inhibition constant (Ki) at Cannabinoid receptor 1 and at Cannabinoid receptor 2 [1] were above 10000 nM and 56.6 nM, respectively. For the same compound, the Selectivity Index in the data set filed under Homo sapiens was above 177. Moreover, the Activity entry with Mus musculus [8] is “inactive”.
Turning to `CCCCCn1cc(C(=O)NC23CC4CC(CC(C4)C2)C3)c(=O)c2cc(-c3ccc(F)cc3F)ccc21`, the Ki on Cannabinoid receptor 1 was above 10000 nM; at Cannabinoid receptor 2 [1], 16 nM. Also, the Selectivity Index in the data set listed under Homo sapiens is above 625.
In the same order, the values of `CCCCCn1cc(C(=O)NC23CC4CC(CC(C4)C2)C3)c(=O)c2cc(-n3ccnc3)ccc21` are above 10000 nM, 8 nM and above 1250.
Consider `CCCCCn1cc(C(=O)NC23CC4CC(CC(C4)C2)C3)c(=O)c2cc(S(=O)(=O)c3ccccc3)ccc21`, for which the results for the inhibitory constant (Ki) at Cannabinoid receptor 1 and on Cannabinoid receptor 2 [1] were above 10000 nM and 65.9 nM, respectively. In addition, the Selectivity Index in the data set listed under Homo sapiens was above 152.
In the case of `CCCCCn1cc(C(=O)NC23CC4CC(CC(C4)C2)C3)c(=O)c2cc(-c3ccc(O)cc3)ccc21`, the values for the inhibition constant Ki on Cannabinoid receptor 1 and on Cannabinoid receptor 2 [1] were above 10000 nM and 4.2 nM, respectively. The Selectivity Index in the data set listed under Homo sapiens is above 2380. Further, in the data set on Mus musculus [3], the Activity entry was “Active”. Further, the Activity entry in the data set on Mus musculus [4] is “inactive”.
In the case of `CCCCCn1cc(C(=O)NC23CC4CC(CC(C4)C2)C3)c(=O)c2cc(-c3ccc(Cl)s3)ccc21`, the inhibitory constant (Ki) on Cannabinoid receptor 1 is above 10000 nM; on Cannabinoid receptor 2 [1], 44.8 nM. The Selectivity Index in the data set filed under Homo sapiens is above 223.
